Assay results pooled from the literature.
Each line is one published result; the experiments were not run side by side.
CHRM1: Muscarinic acetylcholine receptor M1 (CHRM1, Homo sapiens, UniProt P11229)
CYP3A4: Cytochrome P450 3A4 (CYP3A4, Homo sapiens, UniProt P08684)

| SMILES | target | test | test system | conditions | measurement | result |
| --- | --- | --- | --- | --- | --- | --- |
| CSCC[C@H](NC(=O)[C@@H](NC(=O)[C@@H](N)Cc1ccc(O)cc1)C(C)C)C(=O)NCC(=O)N[C@@H](Cc1c[nH]cn1)C(=O)O | Melanocortin receptor 3 (Mus musculus, UniProt P33033) | reporter gene, agonist |  |  | EC50 | > 100 µM |
| CC(C)C[C@H]1C(=O)N2CCC[C@H]2[C@]2(O)O[C@](NC(=O)[C@@H]3C=C4c5cccc6[nH]cc(c56)C[C@H]4N(C)C3)(C(C)C)C(=O)N12 | Solute carrier organic anion transporter family member 1B1 (SLCO1B1, Homo sapiens, UniProt Q9Y6L6) | transporter uptake, inhibitor, fluorescence | CHO | 30 min, pH 7.4 | IC50 | 0.8 µM |
| COC(=O)C1=CCCN(C)C1 | Acetyl-CoA acetyltransferase, mitochondrial (Homo sapiens, UniProt P24752) | enzyme activity, inhibitor |  |  | IC50 | ~11.1 µM |
| CC(C)=CCC/C(C)=C/CC/C(C)=C/CSc1ccccc1C(=O)O | 4,4'-diapophytoene synthase (Staphylococcus aureus, UniProt A9JQL9) | enzyme activity, inhibitor |  |  | Ki | 110 nM |
| COc1cc(C(=O)N2CC[C@@H](O)[C@@H](N)C2)cc2nc(-c3cc4ccccc4n3CC3CC3)n(C)c12 | CHRM1 | calcium signal, agonist |  |  | EC50 | 5.01 µM |
| NCCCCCCNC(=O)c1ccc(NC(=O)c2ccc(CN(C(=O)c3ccc4c(c3)OCC(=O)N4)C3CC3)cc2)cc1 | Histone-lysine N-methyltransferase NSD2 (NSD2, Homo sapiens, UniProt O96028) | protein level, degrader |  |  | DC50 | 350 nM |
| c1cc(N2CCNCC2)c2cc[nH]c2c1 | CHRM1 | ligand displacement, radioligand |  | cell membranes | Ki | > 31600 nM |
| CCCCN1CCC(COC(=O)c2cc(Cl)c(N)c3c2OCCO3)CC1 | 5-hydroxytryptamine receptor 4 (HTR4, Homo sapiens, UniProt Q13639) | ligand displacement, radioligand |  |  | Ki | 0.1 nM |
| N#Cc1c(N)nc(SCC(N)=O)c(C#N)c1-c1ccc(OCC2CC2)cc1 | Adenosine receptor A2b (ADORA2B, Homo sapiens, UniProt P29275) | ligand displacement in cells, radioligand |  |  | IC50 | 0.785 µM |
| COc1cc([C@@H]2c3cc4c(cc3[C@@H](O[C@@H]3O[C@@H]5CO[C@@H](C)O[C@H]5[C@H](O)[C@H]3O)[C@H]3COC(=O)[C@H]23)OCO4)cc(OC)c1O | Organic cation/carnitine transporter 2 (SLC22A5, Homo sapiens, UniProt O76082) | transporter uptake, inhibitor, radiometric |  |  | IC50 | 55 µM |
| O=C(O)c1ccccc1-c1c2cc(Br)c(=O)cc-2oc2[c]([Hg+])c(O)c(Br)cc12 | Papain (Carica papaya, UniProt P00784) | binding, ITC |  |  | Kd | ~39 mM |
| CC[C@H](C)[C@H](NC(=O)[C@H](CCCNC(=N)N)NC(=O)[C@H](CCCCN)NC(=O)[C@@H]1CCCN1C(=O)[C@@H](N)CC(C)C)C(=O)N[C@@H](C)C(=O)O | N-terminal Xaa-Pro-Lys N-methyltransferase 1 (Homo sapiens, UniProt Q9BV86) | binding, ITC |  | pH 7.5 | Kd | 0.048 mM |
| CC(C)C[C@H](NC(=O)[C@H](Cc1ccccc1)NC(=O)c1cnccn1)B(O)O | Chymase (CMA1, Homo sapiens, UniProt P23946) | enzyme activity, inhibitor |  |  | IC50 | 4.7 µM |
| N[C@@H](C[C@]1(C(=O)O)C[C@H]2OC[C@@H](O)[C@@H](O)[C@H]2O1)C(=O)O | Glutamate receptor ionotropic, kainate 3 (Rattus norvegicus, UniProt P42264, F446Y) | ligand displacement, radioligand |  |  | Ki | 547 nM |
| N#C[C@H](C[C@@H]1CCCNC1=O)NC(=O)[C@H](CC1CC1)NC(=O)c1cc2cccc(Cl)c2[nH]1 | CYP3A4 | enzyme activity, inhibitor | human, liver microsomes | midazolam probe | IC50 | 69.4 µM |
| CCc1cc(/C(C)=N/OCc2ccc(C3CCCCC3)c(C(F)(F)F)c2)ccc1CN1CC(C(=O)O)C1 | CYP3A4 | enzyme activity, inhibitor | human, liver microsomes | 20 min, midazolam probe | IC50 | > 1.1 µM |
